Converted amounts (≈) assume the structure as drawn.
Experiments:
Format in all cases: functional
[1] = test system: Streptococcus pyogenes; assay: Antimicrobial activity against Streptococcus pyogenes clinical isolate expressing mef(E) gene by broth microdilution method
Outline: (§1)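 Clinical isolates were subcultured from -70°C or 4°C storage onto horse blood agar and grown overnight at 36°C in 5 to 6% CO2. MICs were then measured by CLSI broth microdilution. mef presence was screened by a TaqMan plus/minus assay, and the mef subclass was assigned by sequencing.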

[2] = test system: Streptococcus pyogenes; assay: Antimicrobial activity against Streptococcus pyogenes clinical isolate expressing mef(A) gene by broth microdilution method; outline: as §1
[3] = test system: Streptococcus pyogenes; assay: Antimicrobial activity against Streptococcus pyogenes clinical isolate expressing mosaic variant of mef gene by broth microdilution method; outline: as §1

Structure (SMILES) | MIC50 [1] | MIC90 [1] | MIC50 [2] | MIC90 [2] | MIC [3] | MIC50 [3] | MIC90 [3] | MIC [2]
CC[C@H]1OC(=O)[C@H](C)[C@@H](O[C@H]2C[C@@](C)(OC)[C@@H](O)[C@H](C)O2)[C@H](C)[C@@H](O[C@@H]2O[C@H](C)C[C@H](N(C)C)[C@H]2O)[C@](C)(O)C[C@@H](C)CN(C)[C@H](C)[C@@H](O)[C@]1(C)O [AZITHROMYCIN] | 8 µg/mL (≈ 10.7 µM) | 16 µg/mL (≈ 21.4 µM) | 8 µg/mL (≈ 10.7 µM) | 16 µg/mL (≈ 21.4 µM) | 16 µg/mL (≈ 21.4 µM) | 16 µg/mL (≈ 21.4 µM) | 32 µg/mL (≈ 42.7 µM) | 
CC[C@H]1OC(=O)[C@H](C)[C@@H](O[C@H]2C[C@@](C)(OC)[C@@H](O)[C@H](C)O2)[C@H](C)[C@@H](O[C@@H]2O[C@H](C)C[C@H](N(C)C)[C@H]2O)[C@](C)(OC)C[C@@H](C)C(=O)[C@H](C)[C@@H](O)[C@]1(C)O [CLARITHROMYCIN] | 4 µg/mL (≈ 5.35 µM) | 8 µg/mL (≈ 10.7 µM) | 8 µg/mL (≈ 10.7 µM) | 16 µg/mL (≈ 21.4 µM) |  | 8 µg/mL (≈ 10.7 µM) | 8 µg/mL (≈ 10.7 µM) | 
CCC[C@@H]1C[C@@H](C(=O)N[C@@H]([C@H]2O[C@H](SC)[C@H](O)[C@@H](O)[C@H]2O)[C@H](C)Cl)N(C)C1 [CLINDAMYCIN] | 0.25 µg/mL (≈ 0.588 µM) | 0.25 µg/mL (≈ 0.588 µM) | 0.06 µg/mL (≈ 0.141 µM) | 0.25 µg/mL (≈ 0.588 µM) |  | 0.06 µg/mL (≈ 0.141 µM) | 0.06 µg/mL (≈ 0.141 µM) | 
CC[C@H]1OC(=O)[C@H](C)[C@@H](O[C@H]2C[C@@](C)(OC)[C@@H](O)[C@H](C)O2)[C@H](C)[C@@H](O[C@@H]2O[C@H](C)C[C@H](N(C)C)[C@H]2O)[C@](C)(O)C[C@@H](C)C(=O)[C@H](C)[C@@H](O)[C@]1(C)O [ERYTHROMYCIN] | 8 µg/mL (≈ 10.9 µM) | 16 µg/mL (≈ 21.8 µM) | 16 µg/mL (≈ 21.8 µM) | 16 µg/mL (≈ 21.8 µM) | 8 µg/mL (≈ 10.9 µM) | 8 µg/mL (≈ 10.9 µM) | 16 µg/mL (≈ 21.8 µM) | 
CN(C)[C@@H]1C(O)=C(C(N)=O)C(=O)[C@@]2(O)C(O)=C3C(=O)c4c(O)cccc4[C@@](C)(O)[C@H]3C[C@@H]12 [TETRACYCLINE] | 32 µg/mL (≈ 72 µM) | 32 µg/mL (≈ 72 µM) | 0.25 µg/mL (≈ 0.563 µM) | 0.25 µg/mL (≈ 0.563 µM) | 32 µg/mL (≈ 72 µM) | 32 µg/mL (≈ 72 µM) | 32 µg/mL (≈ 72 µM) | 0.25 µg/mL (≈ 0.563 µM)

Source: ChEMBL document CHEMBL1649186, “Characterization of macrolide efflux pump mef subclasses detected in clinical isolates of Streptococcus pyogenes isolated between 1999 and 2005” (2009)
